M4 antag: CHRM4 antagonism in calcium assay; inhibition, % at 3 µM; CHO-hM4 cells, ACh EC80, Fluo-8 calcium fluorescence; P08173; actives 0.73% (n = 360,000);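 active = inhibition above its plate's cutoff, the mean inhibition of sample wells plus 3 SD, cut at about 27% in these data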;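 note: 0% = acetylcholine EC80 with DMSO and 100% = DMSO without agonist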
Target sequence (P08173 whole entry, looked up): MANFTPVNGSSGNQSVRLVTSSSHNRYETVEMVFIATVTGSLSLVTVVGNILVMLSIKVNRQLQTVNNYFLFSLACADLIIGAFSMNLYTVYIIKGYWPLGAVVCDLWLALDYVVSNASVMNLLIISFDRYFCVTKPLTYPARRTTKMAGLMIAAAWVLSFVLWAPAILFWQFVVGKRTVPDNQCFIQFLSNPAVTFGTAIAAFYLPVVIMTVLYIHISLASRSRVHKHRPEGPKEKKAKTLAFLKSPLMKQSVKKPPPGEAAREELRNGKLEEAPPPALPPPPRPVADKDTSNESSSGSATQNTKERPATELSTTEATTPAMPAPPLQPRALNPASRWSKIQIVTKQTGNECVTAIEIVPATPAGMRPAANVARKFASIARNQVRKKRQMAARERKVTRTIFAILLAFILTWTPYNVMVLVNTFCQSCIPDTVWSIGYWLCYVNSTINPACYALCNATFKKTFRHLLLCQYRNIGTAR
CHRM5 antagonist: antagonists of human muscarinic M5 receptor (CHRM5); P08912; actives 0.59% (n = 360,000); CHO-hM5 cells, Fluo-8 calcium fluorescence, ACh EC80; inhibition, % at 3 µM;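 active = inhibition above a per-plate cutoff, the mean of that plate's test compounds plus 3 SD, cut at about 27% in these data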;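 note: 0% = acetylcholine EC80 with DMSO and 100% = DMSO without agonist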
M5 PAM: CHRM5 positive allosteric modulation. P08912. CHO-K1 hM5, Fluo-8 calcium, ACh EC20 PAM; 0% = ACh EC20, 100% = ACh EC100. activation, % at 3 µM. actives 0.3% (n = 360,000). AID 624038;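 active = activation above the run cutoff, the mean activation of all test compounds plus 3 SD, cut at about 18% in these data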
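system = human M5 receptor in CHO-K1 cells | compound = one concentration, 3 µM final (nominal) | schedule = Post-acetylcholine fluorescence recording 140 s | signal = Fluo-8 calcium dye fluorescence, kinetic read | benchmarks = low control EC20 acetylcholine (0%), high control EC100 acetylcholine (100%) | repeats = singlicate, one well per test compound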
CHRM4 PAM: potentiates acetylcholine response at human M4 receptor | P08173 | CHO-K1 hM4/Gqi5, Fluo-8 calcium fluorescence, ACh EC20; 0% = ACh EC20, 100% = maximal ACh | activation, % at 3 µM | actives 0.4% (n = 360,000) | AID 624126;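 active = activation above its plate's cutoff, the mean activation of sample wells plus 3 SD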
CHRM5 agonist: CHRM5 agonism in calcium assay; CHO-K1 hM5 cells, Fluo-8 calcium fluorescence; 0% DMSO wells, 100% maximal acetylcholine response; activation, % at 3 µM; actives 0.19% (n = 360,000); AID 624037;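 active = activation above the run's mean over test compounds plus 3 SD, cut at about 23% in these data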;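 note: signal is peak over basal fluorescence ratio across the kinetic read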
M4 ag: CHRM4 agonism in calcium assay | AID 624127 | CHO-K1 hM4/Gqi5, Fluo-8 calcium fluorescence; vehicle 0%, full acetylcholine response 100% | actives 0.14% (n = 360,000) | activation, % at 3 µM | P08173;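 active = activation above the run mean over all test wells plus 3 SD, cut at about 32% in these data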;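 note: peak over basal fluorescence ratio per well then scaled between controls; 0% = DMSO wells and 100% = acetylcholine at EC100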
* hit, by the source's call. The list is not random: actives were taken first. Their share in the collection is about 1.9%.

For Cc1ccc(C2(C)NC(=O)N(CC(=O)N3CCc4ccccc43)C2=O)cc1 (stereo unspecified) the results were M4 antag -11, CHRM5 antagonist 10, M5 PAM -13, CHRM4 PAM 0, CHRM5 agonist 23 and M4 ag 12.
Screening COc1ccc(Cc2nnc(NC(=O)CSc3ccccc3)s2)cc1 returned M4 antag 5, CHRM5 antagonist 2, M5 PAM 1, CHRM4 PAM 5, CHRM5 agonist 5 and M4 ag 3.
`COC(=O)C[C@H]1C[C@H]2c3cc(NC(=O)C4CCOCC4)ccc3O[C@H]2[C@@H](CO)O1` gave M4 antag 2, CHRM5 antagonist -4, M5 PAM 1, CHRM4 PAM 0, CHRM5 agonist 0 and M4 ag 1.
Screening O=C(O)c1ccc(CNC(=O)C2CCN(S(=O)(=O)c3ccc4c(c3)OCCO4)CC2)cc1 returned M4 antag -16, CHRM5 antagonist -2, M5 PAM 2, CHRM4 PAM 4, CHRM5 agonist 1 and M4 ag 1.
Cc1ccc(NS(=O)(=O)c2ccc(C(=O)N3CC(C)OC(C)C3)cc2)cc1 (stereo unspecified) was read as M4 antag 2, CHRM5 antagonist 10, M5 PAM -9, CHRM4 PAM 7, CHRM5 agonist 31* and M4 ag 24.
`Cc1cc(C)n(-c2nnc(C)n2/N=C/c2cc(Br)ccc2OCc2ccccc2)n1` gave M4 antag 26*, CHRM5 antagonist 4, M5 PAM -6, CHRM4 PAM -11, CHRM5 agonist -8 and M4 ag 1.
Cc1cc(C(=O)CSc2nc3ccccc3[nH]2)c(C)n1CC1CCCO1 (stereo unspecified) was read as M4 antag 66*, CHRM5 antagonist 60*, M5 PAM -23, CHRM4 PAM -17, CHRM5 agonist 10 and M4 ag 35*.
CCSC1=NSC2=NC(=O)/C(=C\c3coc4ccccc4c3=O)C(=N)N12 was read as M4 antag 38*, CHRM5 antagonist 63*, M5 PAM -21, CHRM4 PAM -22, CHRM5 agonist 51* and M4 ag 63*.
Screening CCOC(=O)C(C(=O)Nc1ccc(C)cc1)C1CCCCC1 (stereo unspecified) returned M4 antag -2, CHRM5 antagonist -1, M5 PAM 7, CHRM4 PAM 45*, CHRM5 agonist -8 and M4 ag 0.
Screening COc1ccc(C2CC(c3ccccc3)=NN2c2ccc(S(N)(=O)=O)cc2)cc1 (stereo unspecified) returned M4 antag -10, CHRM5 antagonist 11, M5 PAM 7, CHRM4 PAM 1, CHRM5 agonist 1 and M4 ag 5.
For CC(=O)c1ccc(OC2(C)CCN(Cc3csc4ccccc34)C2)cc1 (stereo unspecified) the results were M4 antag 22, CHRM5 antagonist 7, M5 PAM -13, CHRM4 PAM -12, CHRM5 agonist -4 and M4 ag 0.
`CCNc1ccc(Br)cc(C(=O)/C=C/c2ccc(Cl)cc2Cl)c1=O` gave M4 antag 40*, CHRM5 antagonist 20, M5 PAM 12, CHRM4 PAM 3, CHRM5 agonist 5 and M4 ag 5.
CCOC(=O)C(Cc1ccnc2ccccc12)=NO was read as M4 antag 2, CHRM5 antagonist 19, M5 PAM -5, CHRM4 PAM -1, CHRM5 agonist -4 and M4 ag 6.
Screening Cc1ccc(-c2cc(C(=O)NCCN3CCOCC3)c3ccccc3n2)o1 returned M4 antag -4, CHRM5 antagonist 7, M5 PAM 2, CHRM4 PAM 1, CHRM5 agonist -1 and M4 ag 4.
For c1ccc(C2[C@H]3CN(CC4CCCCC4)[C@H](c4ccccc4)C34CC2(c2cccnc2)C4)cc1 (stereo partly specified) the results were M4 antag 31*, CHRM5 antagonist 16, M5 PAM -32, CHRM4 PAM -13, CHRM5 agonist -13 and M4 ag 2.
